# Fewer inactive variants are shown than the library holds.
# B1: tRNA (parent)
# chain: GUUCCGUUGGCGUAAUGGUAACGCGUCUCCCUCCUAAGGAGAAGACUGCGGGUUCGAGUCCCGUACGGAACG
# Variants of: B1
# Test: yeast fitness relative to wild type (ratio to wild type); higher = fitter; tRNA-Arg(CCU), competitive growth, 37 C, YPD
# In short: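 For this measurement, the tRNA-Arg(CCU) gene was varied by chemical synthesis at a 3% per-site mutation rate across 69 sites, and each variant was placed at the native genomic locus in Saccharomyces cerevisiae. The pooled strains went through a 24-hour competition in YPD at 37°C in six parallel replicates, with amplicons from start and end populations read by 100-nucleotide paired-end sequencing. Darwinian fitness relative to wild type followed from the change in each genotype's frequency. Genotypes needed ≥ 100 starting reads, and estimates < 0.5 were set to 0.5.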
row,Variant,yeast fitness
1,GUUCUGUUGGUGUAAUGGUAACGCGUCUCCCUCCUAAGGAGAAGAUUGCGGGUUCGAGUCCCGUUCGGUACG [C5U C11U C46U A65U A69U],0.563
2,GUUCUGUUGGCGUAAUGGUAACGAGUGUCCCUCCUAAGGAGAAGACUGCGGGUUCGAGUCACGUAGGGAACG [C5U C24A C27G C61A C66G],0.624
3,GUUCUGUUGGCGUAAUGGUAAUGCGUCUCCCUUCUAGGGAGAAGACUGCGGGUUCGAGUCCCGUACGGAACG [C5U C22U C33U A37G],≤ 0.5
4,GUUCUGUUGGCGUAAUGGUAACGGGUCUCCCGCCUGAGGAGAAGACUGCGGGUUCGAGUACCGUUCGGAACG [C5U C24G U32G A36G C60A A65U],0.535
5,GUUCUGUUGGCGUAAUGGUAAGGCGUCUCCCUCCUAAGGAGAAGACUGCGGGUUCGAGUCCCGUACGGAUCG [C5U C22G A70U],0.754
6,GUUCUGUUGGCGUAAUGGUAAGGCGGCUCCCUCCUAAGGAGCAGACUGCGAGUUCGAGUCCCGUACGGAACG [C5U C22G U26G A42C G51A],0.537
7,GUUCUGUUGGCGUAAUGGUAAGGCGUCUGCCUCCUAAGGAGAAGACUGCGGGUUCGAGUCCCGUACGGAACG [C5U C22G C29G],0.602
8,GUUCUGUUGGUGUAAUGGUAACGCGUCUCGCUCCUAAGGAGAAGACUGCGGGUUCGAGUCACGUACGGAACG [C5U C11U C30G C61A],≤ 0.5
9,GUUCUGUUGGCGUAAUGGUAAUCCGUCUCCCUCCUGAGGAGAAGACUGCGGGUUCGAGUCCCGUACAGAACG [C5U C22U G23C A36G G67A],≤ 0.5
10,GUUCUGUUGGCGUAAUGGUAACGUGUCUCCCUCCUGAGGACAAGACUGCGGGUUCGAGUCCCGUACGGAACG [C5U C24U A36G G41C],≤ 0.5
11,GUUCUGUUGGCGUAAUGGUAACGAGUCUCCCUCCUAAGGAGAAGACUGCGGGUUCGAGUCCCGUUCGGAACG [C5U C24A A65U],0.733
12,GUUCUGUUGGCGUAAUGGUAAGGCGUCUCUCUGCUAAGGAGAAGACUGCGGGUUCGAGUCCCGUACGGAACG [C5U C22G C30U C33G],≤ 0.5
13,GUUCUGUUGGCGUAAUGGUAAUGCGUCUCCCUCCUAAGGAGAAGACUGCGGGUUCGAGUCCUGUACGGAACG [C5U C22U C62U],0.66
14,GUUCUGUUGGCGUAAUGGUAAUGCGUCUCCCUCCUAAGGAGAAGACUGCGGGUUCGAGUCCCGUAUGGAACG [C5U C22U C66U],≤ 0.5
15,GUUCUGUUGGCGUAAUGGUAACGGGUCUCCGUCCUAAGGAGAAGACUGCGGGUUCGAGUCGCGUACGGAACG [C5U C24G C31G C61G],≤ 0.5
16,GUUCUGUUGGCGUAAUGGUAACGUGUCUCCCUCCUAAGGAGCAGACUGCGGGUUCGUGUCCCGUACGGAACG [C5U C24U A42C A57U],0.534
17,GUUCUGUUGGCGUAAUGGUAAGGCGUCUGCCUCCUAAGGAGAAGACUGCGGGUUCGAGUCCCGUACGCAACG [C5U C22G C29G G68C],≤ 0.5
18,GUUCUGUUGGCGUAAUGGUAAGGCGUCUCCCUCCUAAGGGGAAGACUGCGGGUUCGAGUCCCGUACGGAGCG [C5U C22G A40G A70G],≤ 0.5
19,GUUCUGUUGGCGUAAUGGUAAUGCGUCUCCCUCCUAUGGAGAAGACUGCGGGUUCGAGUCCCGUACAGAACG [C5U C22U A37U G67A],≤ 0.5

row,Variant,yeast fitness
1,GUUCUGUUGGCGUAAUGGUAAUGCGUCUCCUUCCUAAGGAGAAGACUGAGGGUUCGAGCCCCGUACGGAACG [C5U C22U C31U C49A U59C],≤ 0.5
2,GUUCUGUUGGCGUAAUGGUAAAGCGUCUCCCUCCUAAGGAGCAGACUGCGGGUUGGCGUCCUGUACGGAACG [C5U C22A A42C C55G A57C C62U],≤ 0.5
3,GUUCUGUUGGCGUAAUGGUAAUGCGUCUCCCUUCUAAGGAGAAGACUGCGGGUUCGAGUCGCGUACGGAACG [C5U C22U C33U C61G],≤ 0.5
4,GUUCUGUUGGCGUAAUGGUAAGGCGUCUCCCUCCUAAGGGGAAGAUUGCGGGUUCGAGUCCUGUACGGAACG [C5U C22G A40G C46U C62U],≤ 0.5
5,GUUCUGUUGGUGUAAUGGUAACGCGUCUCCCUCCUAAGGAGAAGAUUGCGGGUUCGAGUCCCGUACGGAACG [C5U C11U C46U],0.752
6,GUUCUGUUGGUGUAAUGGUAACGCGUCUCCCUCCUAAGGAGAAGAGUGCGGGUUCGAGUCCCGUACGGAACG [C5U C11U C46G],0.7
7,GUUCUGUUGGUGUAAUGGUAACGCGUCUCCCUGCUAAGGAGACGACUGCGGGUUCGAGUCCCGUACGGAACG [C5U C11U C33G A43C],≤ 0.5
8,GUUCUGUUGGCGUAAUGGUAAUGCGUCUCCGUGUUAAGGAGAAGACUGCGGGUUCGAGUCCCGUACGAAACG [C5U C22U C31G C33G C34U G68A],≤ 0.5
9,GUUCUGUUGGCGUAAUGGUAAUGCGUCUCCCUCCUAAGGAGAAGGCUGCGGGUUCGAGUCCCGUACGGAACG [C5U C22U A45G],0.666
10,GUUCUGUUGGUGUAAUGGUAACGCGUCUCCCUCCUAAGGAGAAGACUGCGGGGUCAAGUCUCGUACGGAACG [C5U C11U U53G G56A C61U],≤ 0.5
11,GUUCUGUUGGUGUAAUGGUAACGCGUCCCCCUCGUAAGGGGAGGAGUGCGGAUUUGAGUCCCGUAUGGAACG [C5U C11U U28C C34G A40G A43G C46G G52A C55U C66U],≤ 0.5
12,GUUCUGUUGGCGUAAUGGUAACGGGUCUCGCUCCUUAGGAGAAGACUGCGGGUUUGAGUCCCGUACGGCACG [C5U C24G C30G A36U C55U A69C],≤ 0.5
13,GUUCUGUUGGCGUAAUGGUAAAGCGUCUCCCUCCUAAGGAGAAGACUGCGGGUUCGAGUGCCGUACGGAACG [C5U C22A C60G],0.628
14,GUUCUGUUGGCGUAAUGGUAAUGCGUCUCCCUCCUAAGGAGAAGACUGCGGGUUCGAGUCCCGUACGGAACG [C5U C22U],0.792
15,GUUCUGUUGGCGUAAUGGUAAAGCGUCUCCCUCCUAAGGAGAAGACUGCGGGUUCGAGUCCCGUACGGAACG [C5U C22A],0.84
16,GUUCUGUUGGCGUAAUGGUAAGGCGUCUCCCUCCUAAGGAGAAGACUGCGGGUUCGAGUCCCGUACGGAACG [C5U C22G],0.991
17,GUUCUGUUGGCGUAAUGGUAAAGCGUCUCCCUCCUAAGGAGAAGACUGCGGGUUCGAGUCCGGUACGGAACG [C5U C22A C62G],0.546
18,GUUCUGUUGGUGUAAUAGUAACGCGUCUCCGUCCUAAGGAGAAGACUGCGGGUUCGAGUCCCGUACGAAACG [C5U C11U G17A C31G G68A],≤ 0.5
19,GUUCUGUUGGCGUAAUGGUAAGGCGUCUCUCUGCUAAGGAGAAGACUGCGGGUUCGAGUCCCGUACGGGACG [C5U C22G C30U C33G A69G],0.552

# Reference: the RNAGym collection of RNA variant scans (doi:10.1126/science.aae0568)
